In ChEMBL document CHEMBL4152211, “Discovery of novel Methylsulfonyl phenyl derivatives as potent human Cyclooxygenase-2 inhibitors with effective anticonvulsant action: Design, synthesis, in-silico, in-vitro and in-vivo evaluation” (Eur J Med Chem, 2018):
pIC50: −log10 of the molar value. Calls of active or inactive are those of the source. The rule behind the calls is not given here.

Assays:
[1] = target: T1, Prostaglandin G/H synthase 2 (Homo sapiens) (UniProt P35354); test: Inhibition of human recombinant COX2 at 10 uM using arachidonic acid as substrate preincubated for 5 mins followed by substrate addition and measured after 2 mins by ADPH probe-based fluorescence assay relative to control
T1 sequence (whole entry): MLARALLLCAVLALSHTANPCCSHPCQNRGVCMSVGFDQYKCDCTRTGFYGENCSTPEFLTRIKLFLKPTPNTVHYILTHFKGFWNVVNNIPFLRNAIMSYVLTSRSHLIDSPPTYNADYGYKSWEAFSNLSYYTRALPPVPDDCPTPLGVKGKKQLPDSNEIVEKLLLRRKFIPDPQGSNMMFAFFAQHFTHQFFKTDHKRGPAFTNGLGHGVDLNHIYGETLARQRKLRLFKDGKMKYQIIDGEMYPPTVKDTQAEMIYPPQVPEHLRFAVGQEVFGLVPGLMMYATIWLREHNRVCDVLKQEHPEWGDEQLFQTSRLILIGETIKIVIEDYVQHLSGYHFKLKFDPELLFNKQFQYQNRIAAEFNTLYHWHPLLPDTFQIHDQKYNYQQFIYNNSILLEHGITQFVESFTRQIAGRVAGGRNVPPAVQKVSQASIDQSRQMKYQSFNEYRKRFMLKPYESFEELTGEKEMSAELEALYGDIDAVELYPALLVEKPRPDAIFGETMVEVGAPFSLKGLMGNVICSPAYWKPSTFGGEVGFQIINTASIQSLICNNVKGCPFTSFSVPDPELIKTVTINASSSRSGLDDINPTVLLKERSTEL
In short: (§1)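 Kit assay in 100 mM Tris-HCl pH 8.0. Enzyme, heme and inhibitor (DMSO stocks) are incubated 5 min at room temperature. ADPH is added, then arachidonic acid starts the reaction. After 2 min, fluorescence is read at ex 535/em 590 nm. Percent inhibition is taken versus the 100% activity well, background wells included. IC50 is derived from percentage inhibition, mean of three independent experiments.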

[2] = target: T2, Prostaglandin G/H synthase 1 (Ovis aries) (UniProt P05979); test: Inhibition of ovine COX1 at 10 uM using arachidonic acid as substrate preincubated for 5 mins followed by substrate addition and measured after 2 mins by ADPH probe-based fluorescence assay relative to control; in short: as §1
T2 sequence (whole entry): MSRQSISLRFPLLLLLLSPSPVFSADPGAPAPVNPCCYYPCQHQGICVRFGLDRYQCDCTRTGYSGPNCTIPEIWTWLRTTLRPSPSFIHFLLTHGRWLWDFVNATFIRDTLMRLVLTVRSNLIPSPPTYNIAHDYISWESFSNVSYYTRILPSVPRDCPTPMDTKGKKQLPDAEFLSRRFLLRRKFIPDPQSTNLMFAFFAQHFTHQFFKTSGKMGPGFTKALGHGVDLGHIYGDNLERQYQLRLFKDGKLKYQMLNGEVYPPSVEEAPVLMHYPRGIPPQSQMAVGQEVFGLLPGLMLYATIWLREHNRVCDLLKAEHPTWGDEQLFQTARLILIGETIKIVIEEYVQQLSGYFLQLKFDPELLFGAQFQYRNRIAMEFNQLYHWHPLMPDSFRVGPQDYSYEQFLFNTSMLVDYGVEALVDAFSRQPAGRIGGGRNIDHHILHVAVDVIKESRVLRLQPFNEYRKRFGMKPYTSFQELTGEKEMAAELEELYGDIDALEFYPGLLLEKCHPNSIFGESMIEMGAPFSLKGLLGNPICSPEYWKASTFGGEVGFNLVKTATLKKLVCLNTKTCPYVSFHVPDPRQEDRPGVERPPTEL

[3] = target: T3, Prostaglandin G/H synthase 2 (Homo sapiens, UniProt P35354); test: Inhibition of human recombinant COX2 using arachidonic acid as substrate preincubated for 5 mins followed by substrate addition and measured after 2 mins by ADPH probe-based fluorescence assay; in short: as §1
T3 sequence (P35354 whole entry): T1 sequence (whole entry)

Mus musculus [4] = test: Anticonvulsant activity in Swiss albino mouse assessed as protection against subcutaneous pentylenetetrazole-induced seizures at 30 mg/kg, ip administered 4 hrs prior to PTZ challenge and measured after 30 mins; assay type: functional
In short: (§2)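 Male Swiss Albino mice (25–30 g), 6 per group, dosed i.p. with drugs in sterile saline, then challenged with PTZ 85 mg/kg s.c. (CD97), given at 10 ml/kg, 0.5 h or 4 h later. Each animal is observed singly for seizures. Protection is scored as protected/total animals.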

Mus musculus [5] = test: Anticonvulsant activity in Swiss albino mouse assessed as protection against subcutaneous pentylenetetrazole-induced seizures at 100 mg/kg, ip administered 0.5 hrs prior to PTZ challenge and measured after 30 mins; assay type: functional; in short: as §2
Mus musculus [6] = test: Anticonvulsant activity in Swiss albino mouse assessed as protection against subcutaneous pentylenetetrazole-induced seizures at 300 mg/kg, ip administered 0.5 hrs prior to PTZ challenge and measured after 30 mins; assay type: functional; in short: as §2
Mus musculus [7] = test: Anticonvulsant activity in Swiss albino mouse assessed as protection against subcutaneous pentylenetetrazole-induced seizures at 100 mg/kg, ip administered 4 hrs prior to PTZ challenge and measured after 30 mins; assay type: functional; in short: as §2
Mus musculus [8] = test: Anticonvulsant activity in Swiss albino mouse assessed as protection against subcutaneous pentylenetetrazole-induced seizures at 30 mg/kg, ip administered 0.5 hrs prior to PTZ challenge and measured after 30 mins; assay type: functional; in short: as §2
Mus musculus [9] = test: Anticonvulsant activity in Swiss albino mouse assessed as protection against subcutaneous pentylenetetrazole-induced seizures at 300 mg/kg, ip administered 4 hrs prior to PTZ challenge and measured after 30 mins; assay type: functional; in short: as §2
Mus musculus [10] = test: Anticonvulsant activity in Swiss albino mouse assessed as protection against subcutaneous pentylenetetrazole-induced seizures at 10 mg/kg, ip administered 0.5 hrs prior to PTZ challenge and measured after 30 mins; assay type: functional; in short: as §2
Mus musculus [11] = test: Anticonvulsant activity in Swiss albino mouse assessed as protection against subcutaneous pentylenetetrazole-induced seizures at 1 mg/kg, ip administered 4 hrs prior to PTZ challenge and measured after 30 mins; assay type: functional; in short: as §2
Rattus norvegicus = test: Antiepileptic activity in rat model of PTZ-induced epileptiogenesis kindling model assessed as decrease of seizure severity at 5 mg/kg, ip measured up to 28 days; assay type: functional, organism-based
In short: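 Adult male Wistar rats receive PTZ 40 mg/kg i.p. on alternate days for 28 days plus daily i.p. treatment. After each PTZ injection, rats are observed singly for 45 min and scored on the revised Racine scale (stages to 6). Group mean score per week, ±S.D. Statistics are repeated-measures ANOVA with Tukey's test.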

Mus musculus [12] = test: Anticonvulsant activity in Swiss albino mouse assessed as protection against subcutaneous pentylenetetrazole-induced seizures at 10 mg/kg, ip administered 4 hrs prior to PTZ challenge and measured after 30 mins; assay type: functional; in short: as §2
Mus musculus [13] = test: Anticonvulsant activity in Swiss albino mouse assessed as protection against subcutaneous pentylenetetrazole-induced seizures at 5 mg/kg, ip administered 0.5 hrs prior to PTZ challenge and measured after 30 mins; assay type: functional; in short: as §2
Mus musculus [14] = test: Anticonvulsant activity in Swiss albino mouse assessed as protection against subcutaneous pentylenetetrazole-induced seizures at 1 mg/kg, ip administered 0.5 hrs prior to PTZ challenge and measured after 30 mins; assay type: functional; in short: as §2
Mus musculus [15] = test: Anticonvulsant activity in Swiss albino mouse assessed as protection against subcutaneous pentylenetetrazole-induced seizures at 5 mg/kg, ip administered 4 hrs prior to PTZ challenge and measured after 30 mins; assay type: functional; in short: as §2

| Compound | inhibition [1] [%] | inhibition [2] | pIC50 [3] | further results |
| --- | --- | --- | --- | --- |
| COc1ccc(NC(=S)NNC(=O)Nc2ccc(S(C)(=O)=O)cc2)cc1 | 62 | inactive | 5.15 | – |
| CS(=O)(=O)c1ccc(NC(=O)NNC(=S)Nc2c(F)cccc2F)cc1 | 62 | inactive | 5.19 | – |
| Cc1cccc(C)c1NC(=S)NNC(=O)Nc1ccc(S(C)(=O)=O)cc1 | 64 | inactive | 5.50 | Activity (Mus musculus [4]): 17%; Activity (Mus musculus [5]): 33%; Activity (Mus musculus [6]): 33%; Activity (Mus musculus [7]): 33%; Activity (Mus musculus [8]): 17%; Activity (Mus musculus [9]): 50% |
| CS(=O)(=O)c1ccc(NC(=O)NNC(=S)Nc2ccccc2)cc1 | 50 | inactive | 4.89 | – |
| CS(=O)(=O)c1ccc(NC(=O)NNC(=S)Nc2ccc(Cl)cc2)cc1 | 70 | inactive | 5.27 | – |
| CS(=O)(=O)c1ccc(NC(=O)NNC(=S)Nc2ccc(F)cc2)cc1 | 54 | inactive | 4.90 | – |
| CCCC(CCC)C(=O)[O-].[Na+] [VALPROATE SODIUM] | – | – | – | Activity (Mus musculus [6]): 100%; Activity (Mus musculus [9]): 50% |
| CCNC(=S)NNC(=O)Nc1ccc(S(C)(=O)=O)cc1 | 32 | inactive | – | – |
| Cc1ccc(-c2ncc(Cl)cc2-c2ccc(S(C)(=O)=O)cc2)cn1 [ETORICOXIB] | – | – | – | Activity (Mus musculus [10]): 50%; Activity (Mus musculus [11]): 50%; Activity (Rattus norvegicus): Active; Activity (Mus musculus [12]): 50%; Activity (Mus musculus [13]): 67%; Activity (Mus musculus [14]): 50%; Activity (Mus musculus [15]): 67% |
| CS(=O)(=O)c1ccc(NC(=O)NNC(=S)NCc2ccccc2)cc1 | 21 | inactive | – | – |
| CS(=O)(=O)c1ccc(NC(=O)NNC(=S)NCCc2ccccc2)cc1 | 22 | inactive | – | – |
| CS(=O)(=O)c1ccc(NC(=O)NNC(=S)Nc2cccc(Cl)c2Cl)cc1 | 46 | inactive | – | – |
